# KCC2 mod = modulates chloride dependent transport by human KCC2. 190,000 compounds, 2.2% hits. AID 1456. Q9H2X9. B-score of Tl+ flux slope (higher = more flux/activation; lower = inhibition) at 10 µM. KCC2 cells, thallium flux FluoZin-2 fluorescence;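 active means thallium flux slope and its plate-corrected score both differing from the plate sample mean at a set confidence after two filtering rounds, in either direction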;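 further: slope of fluorescence scaled to starting intensity during 10 to 20 s after thallium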
# Target sequence (Q9H2X9 whole entry, looked up): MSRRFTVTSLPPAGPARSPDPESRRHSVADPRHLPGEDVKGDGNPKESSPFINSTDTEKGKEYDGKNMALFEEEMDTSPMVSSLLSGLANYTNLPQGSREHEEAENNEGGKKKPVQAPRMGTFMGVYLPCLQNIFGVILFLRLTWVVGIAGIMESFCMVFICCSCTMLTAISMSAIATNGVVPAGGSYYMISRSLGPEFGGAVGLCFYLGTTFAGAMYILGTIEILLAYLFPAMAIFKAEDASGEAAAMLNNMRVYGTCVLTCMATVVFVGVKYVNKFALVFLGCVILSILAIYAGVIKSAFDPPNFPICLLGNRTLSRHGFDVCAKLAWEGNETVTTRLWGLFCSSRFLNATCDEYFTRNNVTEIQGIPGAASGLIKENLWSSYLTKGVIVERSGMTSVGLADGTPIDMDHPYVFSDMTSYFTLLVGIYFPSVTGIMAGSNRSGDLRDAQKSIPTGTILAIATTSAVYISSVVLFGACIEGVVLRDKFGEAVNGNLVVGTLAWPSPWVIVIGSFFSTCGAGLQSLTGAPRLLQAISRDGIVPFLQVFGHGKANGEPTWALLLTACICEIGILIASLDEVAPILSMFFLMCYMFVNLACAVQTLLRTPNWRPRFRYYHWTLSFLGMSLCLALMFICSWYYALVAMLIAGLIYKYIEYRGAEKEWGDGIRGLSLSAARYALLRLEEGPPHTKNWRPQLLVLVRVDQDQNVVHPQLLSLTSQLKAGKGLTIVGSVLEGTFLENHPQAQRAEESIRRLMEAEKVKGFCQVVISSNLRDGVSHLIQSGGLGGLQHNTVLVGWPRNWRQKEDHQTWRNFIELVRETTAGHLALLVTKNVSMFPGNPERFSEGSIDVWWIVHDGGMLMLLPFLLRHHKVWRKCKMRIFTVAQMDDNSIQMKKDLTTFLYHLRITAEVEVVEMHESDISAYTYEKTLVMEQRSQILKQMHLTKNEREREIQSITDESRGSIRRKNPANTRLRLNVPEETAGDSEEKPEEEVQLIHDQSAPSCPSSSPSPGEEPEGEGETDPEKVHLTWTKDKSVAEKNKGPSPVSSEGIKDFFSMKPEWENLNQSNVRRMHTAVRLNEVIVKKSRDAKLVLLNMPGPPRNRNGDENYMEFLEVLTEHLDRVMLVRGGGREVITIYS
# KCNQ1 block = inhibitors of human KCNQ1 potassium channel | P51787 | CHO-K1 KCNQ1, FluxOR thallium flux fluorescence; hits give high values | B-score at 10 µM | 310,000 compounds, 1.3% hits;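 active means compounds whose thallium flux B-score, printed positive for inhibition, exceeds three library SD while starting fluorescence stays within three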;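 further: channel opened by potassium depolarization with thallium stimulus after 20 min compound exposure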
# hERG rescue = shields human hERG channel from block by proarrhythmic agents. Q12809. CHO-hERG, FluxOR thallium flux, dofetilide IC70 present. activation (rescue from dofetilide block), less the hit threshold, % at 10 µM. 310,000 compounds, 0.51% hits. AID 1511;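 active means activation above the mean of controls blocked by dofetilide plus 5 SD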;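 further: thallium influx through hERG after potassium depolarization seen as dye fluorescence rise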
# KCNQ1 pot = potentiates or activates the human KCNQ1 potassium channel; CHO-K1 KCNQ1, thallium flux FluxOR fluorescence; hits give high values; B-score at 10 µM; 310,000 compounds, 0.35% hits;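 active means fluorescence ratio B-score, a plate-corrected score, at least three library SD, with initial intensity B-score within 5 SD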
#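 Test system: CHO-K1 cells stably expressing KCNQ1 / Medium: assay buffer / Also added: depolarizing K+/Tl+ stimulus, K2SO4 and Tl2SO4 each 12.5 mM in 5x stock / Incubation: 90 min dye loading and 20 min compound exposure, both at room temperature / Signal: thallium influx via FluxOR fluorescence, kinetic imaging / Evaluation: B score of baseline-normalized fluorescence ratio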
# KCNK9 block = blocks the human KCNK9 two-pore domain potassium channel | Q9NPC2 | HEK293 KCNK9, FluxOR thallium flux fluorescence; hits give low values | B-score at 10 µM | 310,000 compounds, 1.2% hits | AID 488922;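 active means ratio B-score over 3 SD below the library mean, with starting fluorescence within 5 SD of its mean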;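 further: negative B-score means less thallium flux so channel inhibition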
# KCNK3 block = human KCNK3 channel inhibition, primary screen. O14649. CHO-KCNK3 thallium flux, FluxOR fluorescence; hits give low values. B-score at 10 µM. 340,000 compounds, 0.84% hits. AID 602410;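 active means B-score under library mean minus 4 SD, starting fluorescence ratio at most library mean plus 5 SD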;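 further: more negative B-score means stronger inhibition of thallium flux through KCNK3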
# KCC2 sec1 = KCC2 (human) modulation, secondary assay; normalised thallium flux (F/F0 slope) at 10 µM; 3,700 compounds, 15% hits; HEK293-KCC2, thallium flux, FluoZin2 fluorescence; hits give high values; shares compounds with KCC2 mod;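 active means thallium flux slope above the same plate's solvent-only control mean plus 3 SD; inconclusive means the two replicate wells disagree; inactive means no significant difference from solvent-only control wells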
# KCC2 bumet counter = thallium flux despite bumetanide block in KCC2 cells, secondary assay 3; shares compounds with KCC2 mod; HEK293-KCC2 + bumetanide/ouabain, thallium flux FluoZin2; hits give high values; normalized thallium flux at 10 µM; 3,700 compounds, 49% hits; AID 1714;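 active means thallium entry rate above the same plate's blocked-transporter control wells by more than 3 SD; inconclusive means the two repeat wells disagree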;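 further: raw slope of fluorescence over initial fluorescence between 10 and 20 s after thallium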
# KCC2 secondary2 = confirmation of human KCC2 transport modulators; shares compounds with KCC2 mod; HEK293-KCC2, thallium flux FluoZin2 fluorescence; actives lie on both sides; F/F0 rise rate, 10–20 s post-thallium; normalized thallium flux at 10 µM; 3,700 compounds, 23% hits; AID 1715;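 active means thallium flux slope more than 3 SD above or below the plate's solvent-only control mean, mostly below; inconclusive means the two repeat wells disagreed; inactive means no significant shift from solvent-only controls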
# HEK293 Tl flux = acts in parental HEK cells, KCC2 counter-screen; shares compounds with KCC2 mod; HEK293 parental cells, thallium flux FluoZin2, ouabain; baseline-ratio fluorescence slope, 10–20 s after thallium; thallium flux rate (normalised fluorescence) at 10 µM; 3,700 compounds, 46% hits; AID 1716;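 active means thallium flux rate significantly above the same plate's solvent-only control wells, beyond their mean plus 3 SD; inconclusive means the two replicate wells gave conflicting results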
# KCC2 retest ouab = confirmation of human KCC2 modulators with ouabain; shares compounds with KCC2 mod; HEK293-KCC2, thallium flux FluoZin2 fluorescence; bidirectional: low = inhibitor, high = activator; raw Tl+ flux slope (below DMSO = inhibition, above = activation) at 10 µM; 3,700 compounds, 48% hits; AID 1717;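 active means thallium flux slope beyond 3 SD from same-plate DMSO control mean in most replicates, usually higher, sometimes lower; inconclusive means repeat tests gave conflicting results; inactive means no significant difference from controls in most replicates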;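 further: slope of initial-normalized fluorescence between seconds 10 and 20 after thallium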
# HEK293 Tl flux2 = acts in parental HEK cells, second KCC2 counter-screen. thallium flux slope at 10 µM. shares compounds with KCC2 mod. 3,700 compounds, 33% hits. AID 1718. HEK293 parental, thallium flux FluoZin-2 fluorescence slope;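 active means thallium flux slope above the same plate's solvent-control mean plus 3 SD in both duplicate wells; inconclusive means duplicate wells that disagreed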;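 further: run without ouabain in cells lacking the KCC2 cotransporter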
# Hits are given with their value; . = inactive; ? = inconclusive; / = no result shown. Shown are actives, neighbours in structure and some others; about 4.1% of the full set was active somewhere.
SMILES,KCC2 mod,KCNQ1 block,hERG rescue,KCNQ1 pot,KCNK9 block,KCNK3 block,KCC2 sec1,KCC2 bumet counter,KCC2 secondary2,HEK293 Tl flux,KCC2 retest ouab,HEK293 Tl flux2
Cc1ccc(SCCNC(=O)c2ccc(C)c(S(=O)(=O)Nc3ccccc3C)c2)cc1,/,.,.,.,.,.,.,?,.,.,0.015,.
CC1Cc2ccccc2N1C(=O)c1ccc(N2CCCC2)c([N+](=O)[O-])c1 (stereo not drawn),-6.5,.,.,.,.,.,.,.,0.02,.,0.013,.
CSc1cccc(NC(=O)NCc2cccc(CNC(=O)Nc3cccc(SC)c3)c2)c1,.,.,.,.,.,.,/,/,/,/,/,/
COc1ccc(CNc2cccc3[nH]c(C(F)(F)F)nc23)cc1OC,/,.,.,.,.,.,/,/,/,/,/,/
Cc1ccc(S(=O)(=O)Nc2c(C)n(C)n(-c3ccccc3)c2=O)cc1C(=O)OCC(=O)N1CCCC(C)C1 (stereo not drawn),.,.,.,.,.,.,/,/,/,/,/,/
CCc1ccc(-c2cc(-c3n[nH]c(=S)n3CC)c3ccccc3n2)cc1,.,.,.,.,.,/,/,/,/,/,/,/
CCN(CC)CC(=O)c1c(N)n(Cc2ccccc2)c(=O)n(C)c1=O,.,.,.,.,.,.,/,/,/,/,/,/
O=[N+]([O-])c1ccc(-c2nc(=S)c3c(o2)CCCC3)cc1,34.1,.,.,.,.,.,0.0183,0.0266,.,0.0333,0.0423,0.0155
CCOc1cc(N2CCOCC2)c(OCC)cc1NC(=O)Cc1ccc(OC)c(OC)c1,-4.7,.,.,.,.,.,.,.,.,.,.,.
COC(=O)c1cccc(NC(=O)COC(=O)CSc2nc(C)cc(C)n2)c1,.,.,.,.,.,.,/,/,/,/,/,/
O=C(CSc1nc(-c2ccc(F)cc2)nc2c1Cc1ccccc1O2)Nc1ccc(C(=O)O)cc1,3.32,/,/,/,/,.,.,0.00741,.,0.0125,0.0242,0.012
O=C(c1cc(COc2ccc3ncccc3c2)on1)N1CCCC1,/,.,.,.,.,.,/,/,/,/,/,/
CN(C)c1ncc(S(=O)(=O)c2ccccc2)c(-c2ccc(Cl)cc2Cl)n1,-5.7,.,.,.,.,.,.,.,.,.,.,.
COCc1cc(C)nc(Sc2nc3c(c(=O)n(C)c(=O)n3C)n2C)c1C#N,/,.,.,.,.,.,/,/,/,/,/,/
NC(=O)N1CC(O)CC1C(=O)Nc1ccc(Cl)c(Cl)c1 (stereo not drawn),.,.,.,.,.,.,.,.,.,.,.,.
COCc1ccc(CN2CCCC(C(=O)Nc3ccccc3-c3ccc(OC)cc3)C2)o1 (stereo not drawn),/,.,.,.,.,.,/,/,/,/,/,/
N#CC1=C(N)NC(SCc2ccccc2)=C(C#N)C12CCCCC2,-3.2,.,.,.,.,.,.,.,?,.,.,.
Cc1ccc2sc(NNC(=O)C3COc4ccccc4O3)nc2c1C (stereo not drawn),6.5,/,/,/,/,.,.,0.042,.,0.017,?,0.012
CCOCCCNC(=O)CN1C(=O)/C(=C\c2ccc(C)cc2)Sc2ccccc21,.,.,.,.,.,.,/,/,/,/,/,/

# Assay outcomes: PubChem BioAssay, several laboratories
